{"source": "ChEMBL document CHEMBL1141109", "about": "“Synthesis of an estrogen receptor beta-selective radioligand: 5-[18F]fluoro-(2R,3S)-2,3-bis(4-hydroxyphenyl)pentanenitrile and comparison of in vivo distribution with 16alpha-[18F]fluoro-17beta-estradiol” (J Med Chem, 2005)", "key": {"[1]": {"assay": "Biodistribution of [18F]FEDPN in beta estrogen receptor knock out mouse lung after 1 h; (n=3)", "assay_type": "ADME, organism-based", "conditions": "in vivo", "procedure,_shortened": "(§1)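 αERKO and βERKO mice, staged by daily vaginal smears and kept on estrogen-free chow, were studied in a nonestrous stage. Each mouse received 11 μCi of tracer in 130 μL of 10% ethanol/saline. Mice were killed at 30 min, 1 h or 2 h (n = 3 each). Organs were removed, blotted, weighed and gamma-counted against an injectate standard. Uptake is given as %ID/g ± SD.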"}, "[2]": {"assay": "Biodistribution of [18F]FEDPN in alpha estrogen receptor knock out mouse brain after 1 h; (n=3)", "assay_type": "ADME, organism-based", "conditions": "in vivo", "procedure,_shortened": "(§2)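 ERKO female mice (αERKO or βERKO), rested 48 h after shipping, placed on estrogen-free chow, and staged by daily vaginal smears. Injected in a nonestrous stage with 11 µCi [18F]FEDPN in 130 µL of 10% ethanol/saline. Killed at 30 min, 1 h or 2 h. Organs counted and reported as %ID/g ± SD, three animals per point.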"}, "[3]": {"assay": "Biodistribution of [18F]FEDPN in alpha estrogen receptor knock out mouse spleen after 2 h; (n=3)", "assay_type": "ADME, organism-based", "conditions": "in vivo", "procedure,_shortened": "as §1"}, "[4]": {"assay": "Biodistribution of [18F]FEDPN in beta estrogen receptor knock out mouse fat after 1 h; (n=3)", "assay_type": "ADME, organism-based, Adipose tissue", "conditions": "in vivo", "procedure,_shortened": "as §1"}, "[5]": {"assay": "Biodistribution of [18F]FEDPN in rat ovaries after 30 min when given in tail vein; (n=5)", "assay_type": "ADME, organism-based, Female gonad", "conditions": "in vivo, iv, 0.5 h", "procedure,_shortened": "(§3)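 Immature female Sprague–Dawley rats (<25 days old) under isoflurane/O2 got 20 µCi tracer in 150 µL 20% ethanol/saline by tail vein. […] Rats were killed at 30 min, 1 h or 2 h. Organs were blotted, weighed and gamma-counted against an injectate standard. Data are %ID/g ± SD, five rats per point.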"}, "[6]": {"assay": "Biodistribution of [18F]FEDPN in alpha estrogen receptor knock out mouse blood after 1 h; (n=3)", "assay_type": "ADME, organism-based", "conditions": "in vivo", "procedure,_shortened": "as §2"}, "[7]": {"assay": "Biodistribution of [18F]FEDPN in alpha estrogen receptor knock out mouse liver after 1 h; (n=3)", "assay_type": "ADME, organism-based", "conditions": "in vivo", "procedure,_shortened": "as §2"}, "[8]": {"assay": "Biodistribution of [18F]-FEDPN in rat fat after 1 h when given in tail vein; (n=5)", "assay_type": "ADME, organism-based, Adipose tissue", "conditions": "in vivo, iv", "procedure,_shortened": "(§4)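 Immature female Sprague–Dawley rats (<25 days old) anesthetized with isoflurane/O2. Given 20 µCi tracer by tail vein in 150 µL of 20% ethanol/saline. […] Killed at 30 min, 1 h or 2 h. Blood and organs blotted, weighed and gamma-counted against a standard dilution of the injectate. Reported as %ID/g ± SD, n=5.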"}, "[9]": {"assay": "Biodistribution of [18F]FEDPN in rat thymus after 30 min when given in tail vein; (n=5)", "assay_type": "ADME, organism-based", "conditions": "in vivo, iv, 0.5 h", "procedure,_shortened": "as §3"}, "[10]": {"assay": "Biodistribution of [18F]-FEDPN in rat spleen after 1 hr block when given in tail vein; (n=5)", "assay_type": "ADME, organism-based", "conditions": "in vivo, iv", "procedure,_shortened": "as §4"}, "[11]": {"assay": "Biodistribution of [18F]FEDPN in rat ovaries after 2 h when given in tail vein; (n=5)", "assay_type": "ADME, organism-based, Female gonad", "conditions": "in vivo, iv", "procedure,_shortened": "as §3"}, "[12]": {"assay": "Biodistribution of [18F]FEDPN in beta estrogen receptor knock out mouse spleen after 2 h; (n=3)", "assay_type": "ADME, organism-based", "conditions": "in vivo", "procedure,_shortened": "as §1"}, "[13]": {"assay": "Biodistribution of [18F]FEDPN in alpha estrogen receptor knock out mouse thymus after 1 h; (n=3)", "assay_type": "ADME, organism-based", "conditions": "in vivo", "procedure,_shortened": "as §1"}, "[14]": {"assay": "Biodistribution of [18F]-FEDPN in rat kidney after 2 hr when given in tail vein; (n=5)", "assay_type": "ADME, organism-based", "conditions": "in vivo, iv", "procedure,_shortened": "as §4"}, "[15]": {"assay": "Biodistribution of [18F]FEDPN in beta estrogen receptor knock out mouse fat after 30 min; (n=3)", "assay_type": "ADME, organism-based, Adipose tissue", "conditions": "in vivo, 0.5 h", "procedure,_shortened": "as §1"}, "[16]": {"assay": "Biodistribution of [18F]FEDPN in alpha estrogen receptor knock out mouse lung after 2 h; (n=3)", "assay_type": "ADME, organism-based", "conditions": "in vivo", "procedure,_shortened": "as §1"}, "[17]": {"assay": "Biodistribution of [18F]FEDPN in rat muscle after 1 h when given in tail vein; (n=5)", "assay_type": "ADME, organism-based, Muscle tissue", "conditions": "in vivo, iv", "procedure,_shortened": "as §3"}, "[18]": {"assay": "Biodistribution of [18F]FEDPN in beta estrogen receptor knock out mouse kidney after 1 h; (n=3)", "assay_type": "ADME, organism-based", "conditions": "in vivo", "procedure,_shortened": "as §1"}, "[19]": {"assay": "Biodistribution of [18F]FEDPN in beta estrogen receptor knock out mouse heart after 2 h; (n=3)", "assay_type": "ADME, organism-based", "conditions": "in vivo", "procedure,_shortened": "as §1"}, "[20]": {"assay": "Biodistribution of [18F]FEDPN in rat bone after 1 h when given in tail vein; (n=5)", "assay_type": "ADME, organism-based, Bone element", "conditions": "in vivo, iv", "procedure,_shortened": "as §3"}, "[21]": {"assay": "Biodistribution of [18F]-FEDPN in rat thymus after 1 hr when given in tail vein; (n=5)", "assay_type": "ADME, organism-based", "conditions": "in vivo, iv", "procedure,_shortened": "as §4"}, "[22]": {"assay": "Biodistribution of [18F]FEDPN in alpha estrogen receptor knock out mouse liver after 2 h; (n=3)", "assay_type": "ADME, organism-based", "conditions": "in vivo", "procedure,_shortened": "as §2"}, "[23]": {"target": "Estrogen receptor (Mus musculus) (UniProt O08537+P19785)", "sequence (O08537 whole entry, looked up)": "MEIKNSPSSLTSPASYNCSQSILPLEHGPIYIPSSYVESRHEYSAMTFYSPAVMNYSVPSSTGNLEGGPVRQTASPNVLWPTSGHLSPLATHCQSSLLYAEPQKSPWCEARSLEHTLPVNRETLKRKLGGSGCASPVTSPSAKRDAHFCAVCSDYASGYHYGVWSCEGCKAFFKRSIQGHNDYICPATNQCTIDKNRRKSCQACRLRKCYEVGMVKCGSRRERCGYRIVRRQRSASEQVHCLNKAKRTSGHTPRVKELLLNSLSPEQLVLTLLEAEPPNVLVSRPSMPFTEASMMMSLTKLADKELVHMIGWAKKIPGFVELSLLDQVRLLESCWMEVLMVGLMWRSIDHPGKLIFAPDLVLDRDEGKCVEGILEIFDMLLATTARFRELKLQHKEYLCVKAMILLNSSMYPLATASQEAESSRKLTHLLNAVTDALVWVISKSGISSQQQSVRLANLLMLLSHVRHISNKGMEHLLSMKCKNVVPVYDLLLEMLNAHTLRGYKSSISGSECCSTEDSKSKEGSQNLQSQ", "sequence (P19785 whole entry, looked up)": "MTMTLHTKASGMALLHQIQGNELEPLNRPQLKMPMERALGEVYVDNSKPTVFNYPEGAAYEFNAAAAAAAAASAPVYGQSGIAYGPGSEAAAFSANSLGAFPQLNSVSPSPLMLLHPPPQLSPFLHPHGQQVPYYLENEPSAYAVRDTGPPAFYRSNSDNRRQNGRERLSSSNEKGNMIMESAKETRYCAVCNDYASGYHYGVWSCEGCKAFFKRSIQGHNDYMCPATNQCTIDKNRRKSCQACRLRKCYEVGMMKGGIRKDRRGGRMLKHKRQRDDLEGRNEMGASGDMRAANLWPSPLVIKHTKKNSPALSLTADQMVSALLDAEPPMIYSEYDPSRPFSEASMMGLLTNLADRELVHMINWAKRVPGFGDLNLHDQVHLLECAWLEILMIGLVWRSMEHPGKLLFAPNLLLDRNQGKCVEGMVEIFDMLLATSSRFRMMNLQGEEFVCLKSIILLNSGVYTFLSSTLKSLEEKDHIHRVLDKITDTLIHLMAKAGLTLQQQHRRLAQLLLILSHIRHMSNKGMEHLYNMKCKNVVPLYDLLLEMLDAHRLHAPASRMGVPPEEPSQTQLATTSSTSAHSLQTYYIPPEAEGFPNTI", "assay": "Ratio of [18F]FEDPN uptake in ovaries of ERbeta KO-mouse (diestrus) and ERalpha KO-mouse (nonestrus) after 30 min"}, "[24]": {"assay": "Biodistribution of [18F]FES in beta estrogen receptor knock out mouse uterus after 30 min; (n=3)", "assay_type": "ADME, organism-based", "conditions": "in vivo, 0.5 h"}, "[25]": {"assay": "Biodistribution of [18F]FES in beta estrogen receptor knock out mouse blood after 1 h; (n=3)", "assay_type": "ADME, organism-based", "conditions": "in vivo"}, "[26]": {"assay": "Biodistribution of [18F]FES in beta estrogen receptor knock out mouse muscle after 2 h; (n=3)", "assay_type": "ADME, organism-based, Muscle tissue", "conditions": "in vivo"}, "[27]": {"assay": "Biodistribution of [18F]FES in beta estrogen receptor knock out mouse liver after 30 min(n=2); mice in nonestrus stage", "assay_type": "ADME, organism-based", "conditions": "in vivo, 0.5 h"}, "[28]": {"assay": "Biodistribution of [18F]FES in beta estrogen receptor knock out mouse spleen after 1 h; (n=3)", "assay_type": "ADME, organism-based", "conditions": "in vivo"}, "[29]": {"assay": "Biodistribution of [18F]FES in alpha estrogen receptor knock out mouse thymus after 2 h; (n=3)", "assay_type": "ADME, organism-based", "conditions": "in vivo"}, "[30]": {"assay": "Biodistribution of [18F]FES in alpha estrogen receptor knock out mouse muscle after 2 h; (n=3)", "assay_type": "ADME, organism-based, Muscle tissue", "conditions": "in vivo", "procedure,_shortened": "(§5)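 Female αERKO mice were rested 48 h after shipping and fed estrogen-free chow. They were staged by daily vaginal smears and studied in diestrus. Each received 13 µCi [18F]FES in 100 µL 10% ethanol/saline and was sacrificed at 30 min, 1 h or 2 h (n = 3 per time). Tissue uptake is given as %ID/g ± SD.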"}, "[31]": {"assay": "Biodistribution of [18F]FES in alpha estrogen receptor knock out mouse brain after 1 h; (n=3)", "assay_type": "ADME, organism-based", "conditions": "in vivo", "procedure,_shortened": "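αERKO mice were kept on estrogen-free chow and studied in diestrus, as staged by vaginal smear. Each was injected with 13 µCi tracer in 100 µL 10% ethanol/saline and killed at 30 min, 1 h or 2 h (n = 3 each). Organ activity was gamma-counted and expressed as %ID/g ± SD.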"}, "[32]": {"assay": "Biodistribution of [18F]FES in beta estrogen receptor knock out mouse brain after 1 h; (n=3)", "assay_type": "ADME, organism-based", "conditions": "in vivo"}, "[33]": {"assay": "Biodistribution of [18F]FES in alpha estrogen receptor knock out mouse ovaries after 2 h; (n=3)", "assay_type": "ADME, organism-based, Female gonad", "conditions": "in vivo", "procedure,_shortened": "as §5"}, "[34]": {"assay": "Biodistribution of [18F]FES in alpha estrogen receptor knock out mouse heart after 30 min; (n=3)", "assay_type": "ADME, organism-based", "conditions": "in vivo, 0.5 h", "procedure,_shortened": "as §5"}, "[35]": {"assay": "Biodistribution of [18F]FES in beta estrogen receptor knock out mouse heart after 2 h; (n=3)", "assay_type": "ADME, organism-based", "conditions": "in vivo"}}, "data": [{"molecule": "N#C[C@H](c1ccc(O)cc1)[C@@H](CCF)c1ccc(O)cc1", "values": [{"measurement": "Biodistribution", "setting": "[1]", "result": 1.71, "unit": "%ID/g"}, {"measurement": "Biodistribution", "setting": "[2]", "result": 0.51, "unit": "%ID/g"}, {"measurement": "Biodistribution", "setting": "[3]", "result": 0.12, "unit": "%ID/g"}, {"measurement": "Biodistribution", "setting": "[4]", "result": 0.33, "unit": "%ID/g"}, {"measurement": "Biodistribution", "setting": "[5]", "result": 0.93, "unit": "%ID/g"}, {"measurement": "Biodistribution", "setting": "[6]", "result": 0.42, "unit": "%ID/g"}, {"measurement": "Biodistribution", "setting": "[7]", "result": 3.8, "unit": "%ID/g"}, {"measurement": "Biodistribution", "setting": "[8]", "result": 0.37, "unit": "%ID/g"}, {"measurement": "Biodistribution", "setting": "[9]", "result": 0.52, "unit": "%ID/g"}, {"measurement": "Biodistribution", "setting": "[10]", "result": 0.1, "unit": "%ID/g"}, {"measurement": "Biodistribution", "setting": "[11]", "result": 0.21, "unit": "%ID/g"}, {"measurement": "Biodistribution", "setting": "[12]", "result": 0.12, "unit": "%ID/g"}, {"measurement": "Biodistribution", "setting": "[13]", "result": 0.68, "unit": "%ID/g"}, {"measurement": "Biodistribution", "setting": "[14]", "result": 0.97, "unit": "%ID/g"}, {"measurement": "Biodistribution", "setting": "[15]", "result": 0.89, "unit": "%ID/g"}, {"measurement": "Biodistribution", "setting": "[16]", "result": 0.75, "unit": "%ID/g"}, {"measurement": "Biodistribution", "setting": "[17]", "result": 0.22, "unit": "%ID/g"}, {"measurement": "Biodistribution", "setting": "[18]", "result": 2.42, "unit": "%ID/g"}, {"measurement": "Biodistribution", "setting": "[19]", "result": 0.21, "unit": "%ID/g"}, {"measurement": "Biodistribution", "setting": "[20]", "result": 2.22, "unit": "%ID/g"}, {"measurement": "Biodistribution", "setting": "[21]", "result": 0.29, "unit": "%ID/g"}, {"measurement": "Biodistribution", "setting": "[22]", "result": 1.93, "unit": "%ID/g"}, {"measurement": "Ratio", "setting": "[23]", "result": 1.32}]}, {"molecule": "C[C@]12CC[C@@H]3c4ccc(O)cc4CC[C@H]3[C@@H]1C[C@@H](F)[C@@H]2O", "note": "[FLUOROESTRADIOL]", "values": [{"measurement": "Biodistribution", "setting": "[24]", "result": 8.34, "unit": "%ID/g"}, {"measurement": "Biodistribution", "setting": "[25]", "result": 0.3, "unit": "%ID/g"}, {"measurement": "Biodistribution", "setting": "[26]", "result": 0.54, "unit": "%ID/g"}, {"measurement": "Biodistribution", "setting": "[27]", "result": 7.91, "unit": "%ID/g"}, {"measurement": "Biodistribution", "setting": "[28]", "result": 0.91, "unit": "%ID/g"}, {"measurement": "Biodistribution", "setting": "[29]", "result": 0.1, "unit": "%ID/g"}, {"measurement": "Biodistribution", "setting": "[30]", "result": 0.11, "unit": "%ID/g"}, {"measurement": "Biodistribution", "setting": "[31]", "result": 0.07, "unit": "%ID/g"}, {"measurement": "Biodistribution", "setting": "[32]", "result": 0.35, "unit": "%ID/g"}, {"measurement": "Biodistribution", "setting": "[33]", "result": 0.18, "unit": "%ID/g"}, {"measurement": "Biodistribution", "setting": "[34]", "result": 0.62, "unit": "%ID/g"}, {"measurement": "Biodistribution", "setting": "[35]", "result": 0.2, "unit": "%ID/g"}]}]}
